# Measured values from article PMC5912898 (Nature chemical biology, 2017).
# Read-outs that look alike come from different tables or passages of the source.
# How the values were obtained:
# [1] = tested on: MOLT4 cells; experiment: Proliferation assay; type: cell-based, human; conditions: for IC50: read-out: proliferation IC50
# [2] = tested on: MOLT4 cells; experiment: Apoptosis by immunoblot; type: cell-based, human; conditions: wildtype MOLT4 cells, 250 nM
# Procedure, shortened: (§1)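 Wildtype MOLT4 cells were treated with 250 nM test compound for the indicated times. They were lysed for 30 min on ice in RIPA buffer (pH 7.4) with protease and phosphatase inhibitors and nuclease. Lysates were clarified at 21,000g for 30 min at 4°C and protein measured by BCA. Blots were detected with infrared-labelled secondary antibodies.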
# [3] = tested on: RNA Pol II CTD Serine 2 phosphorylation; experiment: RNA Pol II CTD phosphorylation by immunoblot; type: cell-based, human; conditions: MOLT4 cells
# Procedure, shortened: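 MOLT4 cells lysed on ice for 30 min in RIPA buffer (pH 7.4) with protease and phosphatase inhibitors and 2.5 U/mL nuclease. Lysate spun at 21,000g, 30 min, 4°C, and protein measured by BCA. Blots probed with anti-phospho-CTD Ser2 alongside total Pol II and tubulin. Infrared-labelled secondaries; blots imaged on Odyssey.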
# [4] = tested on: PCTAIRE2,PCTAIRE3; experiment: Kinativ live cell chemical proteomics; type: cell-based, human; conditions: live cell treatment, 0.25μM
# [5] = molecular target: T1, CDK9 (Homo sapiens, UniProt P50750); experiment: Bio-AT7519 pulldown target engagement; type: cell-based; conditions: 6 hours, 1μM, 500nM or 250nM
# Procedure, shortened: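 Live wildtype or CRBN−/− MOLT4 cells were exposed to DMSO or test compound for 6 h, then PBS-washed and lysed (50 mM Tris-HCl pH 8.0, 150 mM NaCl, 1% NP-40, 5 mM EDTA, 1 mM DTT, protease/phosphatase inhibitors). Clarified lysate (input sampled) was rotated overnight at 4°C with 1μM biotinylated AT7519, then captured on streptavidin resin for 3 h at 4°C. Beads were washed ×5, boiled, and immunoblotted.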
# [6] = molecular target: T1, CDK9; experiment: Kinativ live cell chemical proteomics; type: cell-based; conditions: CRBN−/− MOLT4 cells, live cell treatment, 0.25μM
# Procedure, shortened: (§2)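 Test compound was applied to intact MOLT4 cells (CRBN−/− or wildtype). Cells were then sonicated in 50 mM HEPES pH 7.5, 150 mM NaCl, 0.1% Triton X-100 with phosphatase inhibitors, and cleared. Lysate was labelled with desthiobiotin-ATP acylphosphate probe (20 μM final) for 10 min. Samples were reduced and alkylated for LC-MS/MS, and % inhibition was calculated from integrated peak areas against DMSO controls.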
# [7] = molecular target: CDK6 (Homo sapiens, UniProt Q00534); experiment: Kinativ live cell chemical proteomics; type: cell-based; conditions: live cell treatment, 0.25μM
# [8] = molecular target: PCTAIRE2 (Homo sapiens, UniProt Q00537); experiment: Kinativ live cell chemical proteomics; type: cell-based; conditions: live cell treatment, 0.25μM
# [9] = molecular target: T1, CDK9; experiment: Kinomescan profiling; type: binding; conditions: 1μM
# [10] = molecular target: T1, CDK9; experiment: Kinativ lysate chemical proteomics; type: binding; conditions: MOLT4 cell lysate, 1uM
# Procedure, shortened: (§3)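 MOLT4 lysate (sonicated in HEPES pH 7.5/NaCl/Triton buffer, then gel-filtered) was incubated 15 min in duplicate with test compound added from a 100X DMSO stock, or with DMSO alone. Desthiobiotin-ATP acylphosphate probe (20 μM final) was then added for 10 min. Peptides were analysed by LC-MS/MS, and % inhibition was calculated as 1 − treated/control signal.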
# [11] = molecular target: CDK2 (Homo sapiens, UniProt P24941); experiment: Bio-AT7519 pulldown target engagement; type: cell-based; conditions: wildtype and CRBN−/− MOLT4 cells, 6 hours, 1μM, 500nM or 250nM
# [12] = tested on: PCTAIRE1,PCTAIRE3; experiment: Kinativ live cell chemical proteomics; type: cell-based, human; conditions: live cell treatment, 0.25μM
# [13] = molecular target: CDK7 (Homo sapiens, UniProt P50613); experiment: Bio-AT7519 pulldown target engagement; type: cell-based; conditions: wildtype and CRBN−/− MOLT4 cells, 6 hours, 1μM, 500nM or 250nM
# [14] = molecular target: T2, CDK10 (Homo sapiens, UniProt Q15131); experiment: Kinativ lysate chemical proteomics; type: binding; conditions: MOLT4 cell lysate, 1uM
# Procedure, shortened: as §3
# [15] = molecular target: GSK3A (Homo sapiens, UniProt P49840); experiment: Kinativ live cell chemical proteomics; type: cell-based; conditions: live cell treatment, 0.25μM
# Procedure, shortened: as §2
# [16] = molecular target: DYRK1B (Homo sapiens, UniProt Q9Y463); experiment: Kinomescan profiling; type: binding; conditions: 1μM
# [17] = molecular target: CDK7/CycH/MNAT1 (Homo sapiens, UniProt P50613); experiment: Adapta Eu in vitro kinase assay; type: biochemical
# [18] = molecular target: CDK9/CycT1 (Homo sapiens, UniProt P50750); experiment: Adapta Eu in vitro kinase assay; type: biochemical
# [19] = tested on: MOLT4 cells; experiment: Annexin V flow cytometry of apoptotic cells; type: cell-based, human; conditions: 250 nM, without washout
# Procedure, shortened: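 MOLT4 cells were exposed to 250 nM test compound for 6 h, then either washed three times with media or left in compound, and collected 24 h later. Cells were PBS-washed, stained with FITC annexin V in HEPES/NaCl/CaCl₂ binding buffer (pH 7.4) at room temperature, and propidium iodide was added just before flow cytometry. Results are means ± s.d. of 3 biological replicates.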
# [20] = tested on: MCL-1; experiment: MCL-1 protein level by immunoblot; type: cell-based, human; conditions: wildtype MOLT4 cells, 250 nM time course
# Procedure, shortened: as §1
# [21] = tested on: panel of 468 kinases; experiment: Kinomescan kinome selectivity profiling; type: binding; conditions: Kinomescan at 1μM
# [22] = tested on: CDK7 mRNA; experiment: qPCR of mRNA levels; type: cell-based, human; conditions: MOLT4 cells, 250nM, 8 hours
# [23] = tested on: CRBN−/− MOLT4 cells; experiment: Proliferation assay; type: cell-based; conditions: Homo sapiens, MOLT-4, 72 h, read-out: proliferation IC50
# Procedure, shortened: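 CRBN−/− MOLT4 cells were exposed to a range of test compound concentrations for 72 h. Viability was measured with CellTiter-Glo, and IC50 was derived by non-linear regression curve fitting.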
# [24] = tested on: panel of eleven different leukemia cancer cell lines; experiment: Proliferation in leukemia cell line panel; type: cell-based
# [25] = molecular target: T2, CDK10; experiment: CDK10 degradation by immunoblot; type: cell-based; conditions: MOLT4 cells
# Procedure, shortened: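 MOLT4 cells treated with test compound were lysed in RIPA buffer (pH 7.4) with protease and phosphatase inhibitors and nuclease for 30 min on ice. Lysates were clarified at 21,000g for 30 min at 4°C and quantified by BCA. CDK10 was immunoblotted and detected with infrared-labelled secondary antibodies.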
# [26] = molecular target: CDK2/CycA (Homo sapiens, UniProt P24941); experiment: Z'LYTE in vitro kinase assay; type: biochemical
# Procedure, shortened: (§4)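 Inhibition of the recombinant cyclin-bound CDK complex was measured in a Z'LYTE kinase assay run by a contract service at the Km concentration of ATP.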
# [27] = molecular target: T1, CDK9; experiment: CDK9 degradation by immunoblot; type: cell-based
# [28] = molecular target: CDK1/CycB (Homo sapiens, UniProt P06493); experiment: Z'LYTE in vitro kinase assay; type: biochemical
# Procedure, shortened: as §4
# [29] = tested on: CDK1 mRNA; experiment: qPCR of mRNA levels; type: cell-based, human; conditions: MOLT4 cells, 250nM, 8 hours
# [30] = molecular target: T1, CDK9; experiment: Multiplexed quantitative mass spectrometry-based proteomics; type: cell-based; conditions: MOLT4 cells, 250nM, 2 hours, 4512 proteins quantified
# Procedure, shortened: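 MOLT4 cells (RPMI-1640, 10% FBS, 1% Pen/Strep, 37°C, 5% CO₂) exposed to 250nM test compound for 2 hours. Proteins labelled with 10plex TMT isobaric tags and run on an Orbitrap Fusion using SPS-MS3. Threshold of 2 peptides per protein. Log fold-change vs p-value plotted. n=3 biological replicates.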
# [31] = wildtype and CRBN−/− MOLT4 cells
# [32] = 6-hour treatment then compound washout
# T1 sequence (P50750 whole entry): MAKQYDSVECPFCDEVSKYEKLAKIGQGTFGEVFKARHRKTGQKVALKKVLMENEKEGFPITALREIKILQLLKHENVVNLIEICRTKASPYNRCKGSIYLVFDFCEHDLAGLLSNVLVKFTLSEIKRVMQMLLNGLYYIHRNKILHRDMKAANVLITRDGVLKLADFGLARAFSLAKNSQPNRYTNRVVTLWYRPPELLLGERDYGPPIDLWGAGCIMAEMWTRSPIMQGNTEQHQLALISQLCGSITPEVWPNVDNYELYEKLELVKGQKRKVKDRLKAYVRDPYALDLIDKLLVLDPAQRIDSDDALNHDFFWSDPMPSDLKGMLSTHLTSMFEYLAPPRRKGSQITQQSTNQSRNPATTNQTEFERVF
# CDK6, sequence (Q00534 whole entry): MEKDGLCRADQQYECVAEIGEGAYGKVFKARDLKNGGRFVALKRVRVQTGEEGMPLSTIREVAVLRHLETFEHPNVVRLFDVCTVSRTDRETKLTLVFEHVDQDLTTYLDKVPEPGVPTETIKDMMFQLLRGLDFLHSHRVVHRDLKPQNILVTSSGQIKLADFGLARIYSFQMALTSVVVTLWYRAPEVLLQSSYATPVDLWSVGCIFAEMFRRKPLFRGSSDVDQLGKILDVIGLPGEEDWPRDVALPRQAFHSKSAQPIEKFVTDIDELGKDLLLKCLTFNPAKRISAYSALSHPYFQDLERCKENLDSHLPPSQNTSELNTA
# PCTAIRE2, sequence (Q00537 whole entry): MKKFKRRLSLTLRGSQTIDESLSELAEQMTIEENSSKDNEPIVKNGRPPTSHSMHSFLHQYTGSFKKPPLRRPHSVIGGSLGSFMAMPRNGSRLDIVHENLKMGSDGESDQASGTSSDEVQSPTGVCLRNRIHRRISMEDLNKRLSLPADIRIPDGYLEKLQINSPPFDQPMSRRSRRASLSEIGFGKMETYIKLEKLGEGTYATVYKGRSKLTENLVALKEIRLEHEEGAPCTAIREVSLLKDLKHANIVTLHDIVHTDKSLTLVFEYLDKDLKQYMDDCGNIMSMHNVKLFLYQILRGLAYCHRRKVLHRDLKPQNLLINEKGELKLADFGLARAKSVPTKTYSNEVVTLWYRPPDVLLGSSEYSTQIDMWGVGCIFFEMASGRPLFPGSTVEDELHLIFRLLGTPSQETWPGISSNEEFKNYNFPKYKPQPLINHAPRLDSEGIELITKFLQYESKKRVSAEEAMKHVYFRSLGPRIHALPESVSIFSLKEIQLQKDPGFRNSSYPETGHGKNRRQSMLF
# T2 sequence (Q15131 whole entry): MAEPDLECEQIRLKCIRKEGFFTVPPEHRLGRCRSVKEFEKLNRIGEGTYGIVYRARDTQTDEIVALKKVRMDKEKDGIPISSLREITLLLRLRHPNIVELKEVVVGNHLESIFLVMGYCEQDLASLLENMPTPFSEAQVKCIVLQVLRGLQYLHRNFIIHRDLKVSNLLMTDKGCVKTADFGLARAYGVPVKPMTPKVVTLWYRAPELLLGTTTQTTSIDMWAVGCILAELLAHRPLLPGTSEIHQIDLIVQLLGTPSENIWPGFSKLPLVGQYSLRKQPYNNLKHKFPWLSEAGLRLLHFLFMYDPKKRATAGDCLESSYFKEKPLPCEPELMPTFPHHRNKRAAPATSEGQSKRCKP
# GSK3A, sequence (P49840 whole entry): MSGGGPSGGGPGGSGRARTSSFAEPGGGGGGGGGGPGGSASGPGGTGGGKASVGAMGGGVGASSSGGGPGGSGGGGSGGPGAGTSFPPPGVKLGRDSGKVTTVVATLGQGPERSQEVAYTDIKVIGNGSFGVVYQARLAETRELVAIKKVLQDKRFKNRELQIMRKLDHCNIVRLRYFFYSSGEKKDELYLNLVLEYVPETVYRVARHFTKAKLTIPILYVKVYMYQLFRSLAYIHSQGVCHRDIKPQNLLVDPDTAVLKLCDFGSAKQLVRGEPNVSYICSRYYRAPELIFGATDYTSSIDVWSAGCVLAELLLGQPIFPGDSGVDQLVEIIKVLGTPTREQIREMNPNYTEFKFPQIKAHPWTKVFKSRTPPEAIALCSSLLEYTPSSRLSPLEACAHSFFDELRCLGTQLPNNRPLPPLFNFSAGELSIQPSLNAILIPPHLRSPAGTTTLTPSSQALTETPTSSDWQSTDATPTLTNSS
# CDK9/CycT1, sequence (P50750 whole entry): as the sequence (P50750 whole entry) above
# CDK9/CycT1, sequence (O60563 whole entry partner): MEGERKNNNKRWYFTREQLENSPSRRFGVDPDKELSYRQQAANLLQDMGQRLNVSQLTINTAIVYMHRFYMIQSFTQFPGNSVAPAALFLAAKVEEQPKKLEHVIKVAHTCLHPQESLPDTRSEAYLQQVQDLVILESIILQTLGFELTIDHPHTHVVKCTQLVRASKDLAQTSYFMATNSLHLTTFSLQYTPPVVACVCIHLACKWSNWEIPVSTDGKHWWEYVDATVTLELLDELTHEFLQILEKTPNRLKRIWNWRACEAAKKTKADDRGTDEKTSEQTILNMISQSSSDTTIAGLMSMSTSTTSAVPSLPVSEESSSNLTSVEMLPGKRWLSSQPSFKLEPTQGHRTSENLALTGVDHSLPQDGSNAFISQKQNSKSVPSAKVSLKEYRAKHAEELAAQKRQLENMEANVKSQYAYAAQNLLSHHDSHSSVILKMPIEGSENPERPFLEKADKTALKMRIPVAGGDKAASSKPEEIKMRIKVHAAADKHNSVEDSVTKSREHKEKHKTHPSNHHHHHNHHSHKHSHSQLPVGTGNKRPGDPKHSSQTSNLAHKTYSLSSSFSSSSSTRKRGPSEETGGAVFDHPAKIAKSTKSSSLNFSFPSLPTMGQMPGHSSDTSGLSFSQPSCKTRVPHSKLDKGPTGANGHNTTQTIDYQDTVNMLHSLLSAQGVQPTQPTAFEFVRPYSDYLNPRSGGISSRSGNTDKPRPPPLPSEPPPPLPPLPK
# CDK7/CycH/MNAT1, sequence (P50613 whole entry): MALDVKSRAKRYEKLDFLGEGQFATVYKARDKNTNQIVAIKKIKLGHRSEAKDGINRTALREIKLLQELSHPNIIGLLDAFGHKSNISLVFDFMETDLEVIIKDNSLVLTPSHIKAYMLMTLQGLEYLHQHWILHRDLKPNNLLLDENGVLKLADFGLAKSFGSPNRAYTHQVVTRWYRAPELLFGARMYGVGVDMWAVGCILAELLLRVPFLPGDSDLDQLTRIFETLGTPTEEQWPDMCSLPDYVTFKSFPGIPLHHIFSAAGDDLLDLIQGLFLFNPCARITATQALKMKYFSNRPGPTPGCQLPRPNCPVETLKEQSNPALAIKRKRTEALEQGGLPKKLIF
# CDK7/CycH/MNAT1, sequence (P51946 whole entry partner): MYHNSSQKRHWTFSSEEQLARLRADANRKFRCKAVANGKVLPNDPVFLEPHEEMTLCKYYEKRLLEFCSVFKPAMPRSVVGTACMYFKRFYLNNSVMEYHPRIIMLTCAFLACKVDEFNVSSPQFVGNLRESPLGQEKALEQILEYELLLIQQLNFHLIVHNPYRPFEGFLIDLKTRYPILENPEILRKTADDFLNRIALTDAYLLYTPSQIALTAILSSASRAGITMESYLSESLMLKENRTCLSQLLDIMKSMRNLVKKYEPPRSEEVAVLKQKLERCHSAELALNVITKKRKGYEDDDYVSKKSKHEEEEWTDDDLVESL
# CDK7/CycH/MNAT1, sequence (P51948 whole entry partner): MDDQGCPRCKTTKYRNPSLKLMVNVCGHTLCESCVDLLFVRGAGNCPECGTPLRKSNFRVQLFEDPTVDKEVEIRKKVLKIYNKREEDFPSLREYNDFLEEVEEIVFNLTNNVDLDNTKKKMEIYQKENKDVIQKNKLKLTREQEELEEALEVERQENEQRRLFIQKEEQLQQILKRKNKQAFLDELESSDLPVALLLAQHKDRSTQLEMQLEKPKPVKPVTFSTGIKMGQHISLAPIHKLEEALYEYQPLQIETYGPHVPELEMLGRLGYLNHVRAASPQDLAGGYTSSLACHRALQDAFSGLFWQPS
# DYRK1B, sequence (Q9Y463 whole entry): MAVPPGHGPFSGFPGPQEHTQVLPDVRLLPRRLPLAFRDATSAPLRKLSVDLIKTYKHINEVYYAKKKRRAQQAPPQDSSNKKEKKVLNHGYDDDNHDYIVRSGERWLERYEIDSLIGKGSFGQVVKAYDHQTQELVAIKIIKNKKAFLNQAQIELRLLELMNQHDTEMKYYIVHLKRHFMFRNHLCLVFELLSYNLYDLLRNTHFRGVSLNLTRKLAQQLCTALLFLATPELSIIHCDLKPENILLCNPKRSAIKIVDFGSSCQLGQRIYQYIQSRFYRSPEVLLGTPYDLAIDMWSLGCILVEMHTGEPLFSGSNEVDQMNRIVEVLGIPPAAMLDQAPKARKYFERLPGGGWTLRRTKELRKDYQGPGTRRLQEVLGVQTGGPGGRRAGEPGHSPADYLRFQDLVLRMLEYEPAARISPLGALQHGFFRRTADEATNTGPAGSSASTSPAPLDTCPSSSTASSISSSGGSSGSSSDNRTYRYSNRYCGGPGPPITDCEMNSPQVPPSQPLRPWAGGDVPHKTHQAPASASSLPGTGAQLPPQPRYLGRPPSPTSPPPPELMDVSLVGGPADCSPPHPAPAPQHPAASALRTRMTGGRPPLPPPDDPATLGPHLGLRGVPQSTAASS
# CDK7, sequence (P50613 whole entry): as the sequence (P50613 whole entry) above
smiles,measurement,setting,value
"CC(C)(C)c1cnc(CSc2cnc(NC(=O)C3CCNCC3)s2)o1 [SNS-032, N-[5-[[[5-(1,1-Dimethylethyl)-2-oxazolyl]methyl]thio]-2-thiazolyl]-4-piperidinecarboxamide]",IC50,"[1]; Homo sapiens, MOLT-4, 72 h",173 nM
same,time to induction of apoptosis (PARP and Caspase-3 cleavage),[2],≤ 4 h
same,phosphorylation of RNA Pol II CTD Serine 2,[3],inhibited in a concentration dependent manner
same,"percent inhibited PCTAIRE2,PCTAIRE3 (Lys1) labeling",[4]; CRBN−/− MOLT4 cells,75.4%
same,CDK9 engagement (bio-AT7519 competition),[5]; [31],showed engagement
COC[C@@H](C)NC1CCC(Nc2cc(-c3cccc(NCC4(C#N)CCOCC4)n3)c(Cl)cn2)CC1 (stereo partly drawn) [NVP-2],percent inhibited CDK9 (Lys2) labeling,[6],~63%
same,percent inhibited CDK6 (Lys2) labeling,[7]; CRBN−/− MOLT4 cells,−8.6%
same,percent inhibited CDK6 (Lys2) labeling,[7]; Wildtype MOLT4 cells,−10%
same,percent inhibited PCTAIRE2 (Lys2) labeling,[8]; CRBN−/− MOLT4 cells,10.3%
same,percent inhibited PCTAIRE2 (Lys2) labeling,[8]; Wildtype MOLT4 cells,8.1%
same,Kinomescan inhibition of CDK9,[9],greater than 99%
same,CDK9 engagement in lysate,[10],strongly engaged
same,IC50,"[1]; wild-type MOLT4, 72 hours, CellTiter Glo",9 nM
same,CDK2 engagement (bio-AT7519 competition),[11],unaffected
same,"percent inhibited PCTAIRE1,PCTAIRE3 (Lys2) labeling",[12]; CRBN−/− MOLT4 cells,−5.2%
same,"percent inhibited PCTAIRE1,PCTAIRE3 (Lys2) labeling",[12]; Wildtype MOLT4 cells,−30.5%
same,CDK7 engagement (bio-AT7519 competition),[13],unaffected
same,time to induction of apoptosis (PARP and Caspase-3 cleavage),[2],≤ 4 h
same,CDK10 engagement in lysate,[14],strongly engaged
same,percent inhibited GSK3A (Lys2) labeling,[15]; CRBN−/− MOLT4 cells,10%
same,percent inhibited GSK3A (Lys2) labeling,[15]; Wildtype MOLT4 cells,5.8%
same,phosphorylation of RNA Pol II CTD Serine 2,[3],inhibited in a concentration dependent manner
same,Kinomescan inhibition of DYRK1B,[16],greater than 99%
same,IC50,"[17]; read-out: CDK7 IC50, Km ATP",> 10000 nM
same,IC50,"[18]; read-out: IC50 CDK9/CycT kinase activity, Km ATP",< 0.514 nM
same,Annexin V positive cells,[19],~100%
same,MCL-1 protein level,[20],MCL-1 loss was observed
same,S(1) score,[21],0.005
same,"percent inhibited PCTAIRE2,PCTAIRE3 (Lys1) labeling",[4]; CRBN−/− MOLT4 cells,−15%
same,"percent inhibited PCTAIRE2,PCTAIRE3 (Lys1) labeling",[4]; Wildtype MOLT4 cells,−4.7%
same,CDK9 engagement (bio-AT7519 competition),[5]; [31],engages CDK9 in wildtype and CRBN−/− MOLT4 cells at all concentrations tested
CC(C)(C)c1cnc(CSc2cnc(NC(=O)C3CCN(CC(=O)NCCOCCOCCOCCNc4cccc5c4C(=O)N(C4CCC(=O)NC4=O)C5=O)CC3)s2)o1 (stereo not drawn) [THAL-SNS-032],viability after washout,"[1]; 250nM, 6 hours treatment then washout, 72 hours of growth",more profound decrease in viability after washout compared to NVP-2 or SNS-032
same,IC50,"[1]; Homo sapiens, MOLT-4, 72 h",50 nM
same,CDK7 mRNA level relative to DMSO-treated,[22],around 20%
same,"percent inhibited PCTAIRE1,PCTAIRE3 (Lys2) labeling",[12]; CRBN−/− MOLT4 cells,11.4%
same,"percent inhibited PCTAIRE1,PCTAIRE3 (Lys2) labeling",[12]; Wildtype MOLT4 cells,16.3%
same,IC50,[23],3630 nM
same,inhibition of proliferation compared to SNS-032,[24],more potent inhibition of proliferation as compared to SNS-032
same,CDK10 degradation,[25],partial degradation
same,time to induction of apoptosis (PARP and Caspase-3 cleavage),[2],≤ 4 h
same,IC50,[26],62 nM
same,time for CDK9 levels to return to baseline after washout,[27]; [32],36 h
same,time of partial rebound of CDK9 levels after washout,[27]; [32],≤ 12 h
same,time to complete CDK9 degradation,"[27]; MOLT4 cells, 250 nM",2 h
same,persistence of CDK9 degradation,"[27]; MOLT4 cells, 250nM time course",at least 24 hours
same,concentration inducing complete CDK9 degradation,"[27]; MOLT4 cells, 6-hour treatment",250 nM
same,concentration at which CDK9 degradation decreases (hook effect),"[27]; MOLT4 cells, 6 hours",≥ 5 µM
same,phosphorylation of RNA Pol II CTD Serine 2,[3],inhibited phosphorylation of Serine 2 in a concentration and time-dependent manner
same,IC50,[28],171 nM
same,CDK1 mRNA level relative to DMSO-treated,[29],around 20%
same,IC50,[17],398 nM
same,IC50,[18],4 nM
same,MCL-1 protein level,[20],loss of MCL-1
same,"percent inhibited PCTAIRE2,PCTAIRE3 (Lys1) labeling",[4]; CRBN−/− MOLT4 cells,16%
same,"percent inhibited PCTAIRE2,PCTAIRE3 (Lys1) labeling",[4]; Wildtype MOLT4 cells,22.1%
same,CDK9 abundance in proteome-wide analysis,[30],most depleted protein out of 4512 proteins
same,CDK9 engagement (bio-AT7519 competition),[5]; CRBN−/− MOLT4 cells only,little to no engagement
